Assays:
CDK2 and CDK1 = conditions: no cyclins present; ref Wood et al., 2019; cited from earlier work
[1] = target: CDK11 Wild-type (CDK11B residues 72–380) (Homo sapiens, UniProt P21127); assay: ITC binding of OTS964 to CDK11 wild-type
CDK11 Gly223Ser = CDK11 Gly223Ser (Homo sapiens, UniProt P21127, G579S); assay: ITC binding of OTS964 to CDK11 Gly223Ser
CDK11 Gly223Ala (G223A) = CDK11 Gly223Ala (G223A) (Homo sapiens, UniProt P21127, G579A); assay: ITC binding of OTS964 to CDK11 Gly223Ala
CDK11 Glu89Gly (E89G) = CDK11 Glu89Gly (E89G) (Homo sapiens, UniProt P21127, E445G); assay: ITC binding of OTS964 to CDK11 Glu89Gly
CDK11 Glu89Gly (E89G), sequence (P21127 428-736 E445G): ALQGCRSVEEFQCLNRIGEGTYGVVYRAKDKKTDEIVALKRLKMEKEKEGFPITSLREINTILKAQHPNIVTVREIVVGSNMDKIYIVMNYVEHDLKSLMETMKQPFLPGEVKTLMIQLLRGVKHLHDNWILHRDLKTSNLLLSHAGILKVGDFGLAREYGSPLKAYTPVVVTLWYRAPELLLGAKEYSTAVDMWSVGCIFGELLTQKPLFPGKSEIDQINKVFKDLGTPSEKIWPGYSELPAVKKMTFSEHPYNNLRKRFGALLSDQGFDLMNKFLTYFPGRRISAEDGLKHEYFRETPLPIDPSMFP

CDK11 Met160Phe (M160F) = CDK11 Met160Phe (M160F) (Homo sapiens, UniProt P21127, M516F); assay: ITC binding of OTS964 to CDK11 Met160Phe
CDK11 Met160Phe (M160F), sequence (P21127 428-736 M516F): as the sequence (P21127 428-736 E445G) above, with G18E, M89F counted along it

CDK11 G223A/E89G/M160F = CDK11 G223A/E89G/M160F (Homo sapiens, UniProt P21127, E445G/G579A/M516F); assay: ITC binding of OTS964 to CDK11 triple mutant
CDK11 G223A/E89G/M160F, sequence (P21127 428-736 E445G/M516F/G579A): as the sequence (P21127 428-736 E445G) above, with M89F, G152A counted along it

CDK2 Wild-type = CDK2 Wild-type (Homo sapiens, UniProt P24941); assay: ITC binding of OTS964 to CDK2 wild-type
Method in brief: (§1)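 Human CDK2 (res. 1–298, wild-type or point mutant) is expressed as a GST-PreScission fusion with yeast CAK1 in E. coli BL21(DE3), then tag-cleaved and gel-filtered, with no cyclin. ITC at 25°C in 25 mM HEPES pH 7.5, 250 mM NaCl, 1 mM DTT, 2.0% DMSO: 2250 μM test compound into 150 μM kinase, 38×1 μL injections 180 s apart.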

CDK2 Gly11Glu (G11E) = CDK2 Gly11Glu (G11E) (Homo sapiens, UniProt P24941, G11E); assay: ITC binding of OTS964 to CDK2 Gly11Glu
Method in brief: as §1

CDK2 Phe80Met (F80M) = CDK2 Phe80Met (F80M) (Homo sapiens, UniProt P24941, F80M); assay: ITC binding of OTS964 to CDK2 Phe80Met
Method in brief: as §1

CDK2 Ala144Gly (A144G) = CDK2 Ala144Gly (A144G) (Homo sapiens, UniProt P24941, A144G); assay: ITC binding of OTS964 to CDK2 Ala144Gly
Method in brief: as §1

CDK2-cyclin A Wild-type = CDK2-cyclin A Wild-type (Homo sapiens, UniProt P24941); assay: ITC binding of OTS964 to CDK2-cyclin A wild-type; conditions: for Kd: mean ± SD
[2] = target: CDK2-cyclin A Gly11Glu (G11E) (Homo sapiens, UniProt P24941, G11E); assay: ITC binding of OTS964 to CDK2 Gly11Glu-cyclin A
[3] = target: CDK2-cyclin A Phe80Met (F80M) (Homo sapiens, UniProt P24941, F80M); assay: ITC binding of OTS964 to CDK2 Phe80Met-cyclin A
[4] = target: CDK2-cyclin A Ala144Gly (A144G) (Homo sapiens, UniProt P24941, A144G); assay: ITC binding of OTS964 to CDK2 Ala144Gly-cyclin A
other CDKs = conditions: ref Lin et al., 2019, cited from earlier work
CDK7 = conditions: KINOMEscan panel of CDKs; ref Lin et al., 2019; cited from earlier work
[5] = test system: tumor cell lines harbouring FBXW7−/− mutations; conditions: FBXW7−/− versus FBXW7 wild-type tumor cell lines; ref O’Brien et al. (2022); cited from earlier work
[6] = ITC, CDK2 wild-type with cyclin A
[7] = ITC, CDK2 Gly11Glu with cyclin A
[8] = ITC, CDK2 Phe80Met with cyclin A
[9] = ITC, CDK2 Ala144Gly with cyclin A

CDK11 Gly223Ser, sequence (P21127 428-736 G579S): as the sequence (P21127 428-736 E445G) above, with G18E, G152S counted along it
CDK11 Gly223Ala (G223A), sequence (P21127 428-736 G579A): as the sequence (P21127 428-736 E445G) above, with G18E, G152A counted along it
CDK11 Wild-type (CDK11B residues 72–380), sequence (P21127 428-736): as the sequence (P21127 428-736 E445G) above, with G18E counted along it

Compound: Cc1ncc(-c2ccnc(Nc3ccc(S(C)(=O)=O)cc3)n2)n1C(C)C [AZD5438]
- difference in affinity between CDK2 and CDK1 (CDK2 and CDK1): ~ 170 X

Compound: Cc1cc(O)c(-c2ccc(C(C)CN(C)C)cc2)c2c1[nH]c(=O)c1sccc12 (stereo not drawn) [OTS964]
- Kd [1]: 65.4 ± 18 nM
- Kd (CDK11 Gly223Ser): 853 ± 56 nM
- Kd (CDK11 Gly223Ala (G223A)): 31.7 ± 13.8 nM
- Kd (CDK11 Glu89Gly (E89G)): 50.9 ± 3.3 nM
- Kd (CDK11 Met160Phe (M160F)): 556 ± 26 nM
- Kd (CDK11 G223A/E89G/M160F): 320 ± 66 nM
- Kd (CDK2 Wild-type): 16300 ± 1700 nM
- weaker binding than monomeric CDK11 (CDK2 Wild-type; ITC KD, CDK2 without cyclin vs monomeric CDK11): ~ 250 fold
- N (sites) (CDK2 Wild-type; ITC, 25°C, CDK2 wild-type, no cyclin): 0.704 sites
- ΔH (CDK2 Wild-type; ITC, CDK2 wild-type, no cyclin): -9.12 ± 0.60 kcal/mol
- ΔS (CDK2 Wild-type; ITC, CDK2 wild-type, no cyclin): −8.66 ± 1.80 cal/mol/K
- ΔG (CDK2 Wild-type; ITC, CDK2 wild-type, no cyclin, ΔG = ΔH − TΔS): -6.54 ± 0.06 kcal/mol
- Kd (CDK2 Gly11Glu (G11E)): 6820 ± 530 nM
- N (sites) (CDK2 Gly11Glu (G11E); ITC, 25°C, CDK2 Gly11Glu, no cyclin): 0.866 sites
- ΔH (CDK2 Gly11Glu (G11E); ITC, CDK2 Gly11Glu, no cyclin): -9.45 ± 0.32 kcal/mol
- ΔS (CDK2 Gly11Glu (G11E); ITC, CDK2 Gly11Glu, no cyclin): −8.05 ± 1.23 cal/mol/K
- ΔG (CDK2 Gly11Glu (G11E); ITC, CDK2 Gly11Glu, no cyclin, ΔG = ΔH − TΔS): -7.05 ± 0.05 kcal/mol
- Kd (CDK2 Phe80Met (F80M)): 32400 ± 1900 nM
- N (sites) (CDK2 Phe80Met (F80M); ITC, 25°C, CDK2 Phe80Met, no cyclin): 0.804 sites
- ΔS (CDK2 Phe80Met (F80M); ITC, CDK2 Phe80Met, no cyclin): −19.1 ± 1.1 cal/mol/K
- ΔG (CDK2 Phe80Met (F80M); ITC, CDK2 Phe80Met, no cyclin, ΔG = ΔH − TΔS): 17.5 ± 0.6 kcal/mol
- Kd (CDK2 Ala144Gly (A144G)): 16000 ± 4600 nM
- N (sites) (CDK2 Ala144Gly (A144G); ITC, 25°C, CDK2 Ala144Gly, no cyclin): 0.554 sites
- ΔH (CDK2 Ala144Gly (A144G); ITC, CDK2 Ala144Gly, no cyclin): -10.6 ± 1.2 kcal/mol
- ΔS (CDK2 Ala144Gly (A144G); ITC, CDK2 Ala144Gly, no cyclin): −13.4 ± 4.5 cal/mol/K
- ΔG (CDK2 Ala144Gly (A144G); ITC, CDK2 Ala144Gly, no cyclin, ΔG = ΔH − TΔS): -6.56 ± 0.17 kcal/mol
- enhancement of binding of CDK2 to OTS964 in the presence versus absence of cyclin A (CDK2-cyclin A Wild-type; ITC KD): 7 fold
- N (sites) (CDK2-cyclin A Wild-type; ITC, 25°C, CDK2 wild-type with cyclin A): 1.00 sites
- ΔH (CDK2-cyclin A Wild-type; [6]): -8.64 ± 1.06 kcal/mol
- ΔS (CDK2-cyclin A Wild-type; [6]): −2.64 ± 2.99 cal/mol/K
- ΔG (CDK2-cyclin A Wild-type; ITC, CDK2 wild-type with cyclin A, ΔG = ΔH − TΔS): -7.85 ± 0.18 kcal/mol
- Kd (CDK2-cyclin A Wild-type; ITC, 25°C, CDK2 wild-type with cyclin A, n=2): 1820 ± 500 nM
- Kd (CDK2-cyclin A Wild-type; ITC, CDK2 in the presence of cyclin A): 1800 ± 500 nM
- Kd [2]: 621 ± 16 nM
- N (sites) ([2]; ITC, 25°C, CDK2 Gly11Glu with cyclin A): 1.16 sites
- ΔH [2, 7]: -7.13 ± 0.21 kcal/mol
- ΔS [2, 7]: 4.48 ± 0.76 cal/mol/K
- ΔG ([2]; ITC, CDK2 Gly11Glu with cyclin A, ΔG = ΔH − TΔS): -8.47 ± 0.02 kcal/mol
- Kd [3]: 4980 ± 440 nM
- N (sites) ([3]; ITC, 25°C, CDK2 Phe80Met with cyclin A): 1.28 sites
- ΔH [3, 8]: -9.69 ± 0.08 kcal/mol
- ΔS [3, 8]: −8.23 ± 0.44 cal/mol/K
- ΔG ([3]; ITC, CDK2 Phe80Met with cyclin A, ΔG = ΔH − TΔS): -7.24 ± 0.05 kcal/mol
- Kd [4]: 3030 ± 150 nM
- N (sites) ([4]; ITC, 25°C, CDK2 Ala144Gly with cyclin A): 1.04 sites
- ΔH [4, 9]: -6.92 ± 0.01 kcal/mol
- ΔS [4, 9]: 2.04 ± 0.11 cal/mol/K
- ΔG ([4]; ITC, CDK2 Ala144Gly with cyclin A, ΔG = ΔH − TΔS): -7.53 ± 0.03 kcal/mol
- binding to other CDKs tested (other CDKs; KINOMEscan panel of CDKs): no apparent binding
- Kd (other CDKs; other CDKs): > 3000 nM
- higher affinity for CDK11 than other CDKs (other CDKs): at least 75 fold
- more potent against CDK11 than against CDK7 (CDK7): 10 X
- sensitivity to OTS964 treatment [5]: more sensitive

Source: paper PMC9722545 (Structure (London, England : 1993), 2022)
